Assay results taken from ChEMBL document CHEMBL1833801, “Natural daucane sesquiterpenes with antiproliferative and proapoptotic activity against human tumor cells” (Bioorg Med Chem, 2011).
Activity calls are given as the source filed them. The calls are words filed in the database; no cut-off is given here.

Assays:
HeLa = experiment: Cytotoxicity against human HeLa cells after 72 hrs by MTT assay; assay type: functional, cell-based
A549 = experiment: Cytotoxicity against human A549 cells after 72 hrs by MTT assay; assay type: functional, cell-based; conditions: A549, 72 h
HL-60 = experiment: Cytotoxicity against human HL60 cells after 72 hrs by MTT assay; assay type: functional, cell-based; conditions: HL-60, 72 h
Jurkat [1] = experiment: Cytotoxicity against human Jurkat cells after 72 hrs by MTT assay; assay type: functional, cell-based
K562 = experiment: Cytotoxicity against human K562 cells after 72 hrs by MTT assay; assay type: functional, cell-based; conditions: K562, 72 h
[2] = Cytotoxicity against human RS4:11 cells after 72 hrs by MTT assay; assay type: functional, cell-based; conditions: RS4-11, 72 h
[3] = Cytotoxicity against human SEM cells after 72 hrs by MTT assay; assay type: functional, cell-based
Jurkat [4] = experiment: Cell cycle arrest in human Jurkat cells assessed as accumulation at G2/M phase after 48 hrs using propidium iodide staining by flow cytometry; assay type: functional, cell-based
Outline: (§1)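 Exponentially growing Jurkat cells, 2.5×10^5, exposed to 1.25–100 µM for 48 h. Cells fixed in ice-cold 70% ethanol, lysed in buffer with RNase A and 0.1% Triton X-100, stained with propidium iodide. Cell-cycle phases read by flow cytometry. Mean ± SEM of three independent experiments; two-sided Student's t test against control.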

Jurkat [5] = experiment: Cell cycle arrest in human Jurkat cells assessed as decrease in S phase phase after 48 hrs using propidium iodide staining by flow cytometry; assay type: functional, cell-based; outline: as §1
Jurkat [6] = experiment: Cell cycle arrest in human Jurkat cells assessed as decrease in G1 phase phase after 48 hrs using propidium iodide staining by flow cytometry; assay type: functional, cell-based; outline: as §1
PBL [7] = experiment: Cytotoxicity against human PBL after 72 hrs by MTT assay; assay type: cell-based
Outline: (§2)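 PBL from healthy donors separated on a density gradient, washed, held at 1.0×10^6 cells/mL in RPMI-1640 with 10% FCS overnight. Non-adherent cells resuspended at 5×10^5 cells/mL. Stimulated cultures received 2.5 µg/mL PHA; resting cultures had none. Compound at several concentrations for 72 h, viability by MTT, IC50 taken. Mean ± SEM of three experiments.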

PBL [8] = experiment: Cytotoxicity against PHA-stimulated human PBL after 72 hrs by MTT assay; assay type: cell-based; outline: as §2
Jurkat [9] = experiment: Induction of apoptosis in human Jurkat cells assessed as increase in late apoptotic cells after 24 hrs by FITC-conjugated annexin V and propidium iodide staining-based flow cytometry; assay type: functional, cell-based
Outline: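 Jurkat cells exposed for 24 and 48 h, over a range of 1.25–100 µM, then co-stained with Annexin-V-FITC and propidium iodide. Read by flow cytometry, excitation 488 nm, emission 525 and 585 nm. Quadrants scored as A+/PI− (early apoptotic) and A+/PI+ (late apoptotic), compared with untreated cells. Mean ± SEM of three independent experiments.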

Row | SMILES | IC50 (HeLa) [µM] | IC50 (A549) [µM] | IC50 (HL-60) [µM] | IC50 (Jurkat [1]) [µM] | IC50 (K562) [µM] | IC50 [2] [µM] | IC50 [3] [µM] | Activity (Jurkat [4]) | Activity (Jurkat [5]) | Activity (Jurkat [6]) | IC50 (PBL [7]) [µM] | IC50 (PBL [8]) [µM] | Activity (Jurkat [9])
1 | CC1=CC[C@]2(C)[C@@H]([C@@H](OC(=O)c3ccc(O)cc3)C1)[C@](O)(C(C)C)C[C@@H]2O | 56.5 | 83.7 | 3.5 | 40.3 | 95 | 33.4 | 22.4 | – | – | – | – | – | –
2 | COc1ccc(C(=O)O[C@H]2CC(C)=CC[C@@]3(C)CC[C@@](O)(C(C)C)[C@H]23)cc1 [FERUTIDIN] | > 100 | 31.9 | 20.1 | 30.5 | 67.8 | 17.6 | 18.2 | – | – | – | – | – | –
3 | C=C1C[C@H](OC(=O)c2ccc(O)cc2)[C@@H]2[C@](C)(CC[C@@]2(O)C(C)C)C[C@@H]1O | > 100 | > 100 | 43.4 | 55 | > 100 | 29 | 34.7 | – | – | – | – | – | –
4 | COc1ccc(C(=O)OCC2=CC[C@@]3(C)CC[C@]4(C(C)C)O[C@]34CC2)cc1 | > 100 | > 100 | > 100 | > 100 | > 100 | 60.9 | 84 | – | – | – | – | – | –
5 | C/C=C(\C)C(=O)O[C@H]1C[C@@]2(C)O[C@H]2[C@@H](OC(C)=O)[C@@]2(C)CC[C@@](O)(C(C)C)[C@H]12 | > 100 | > 100 | > 100 | > 100 | > 100 | > 100 | > 100 | – | – | – | – | – | –
6 | COc1ccc(C(=O)O[C@H]2CC(C)=C[C@H](O)[C@@]3(C)[C@@H](OC(C)=O)C[C@@](O)(C(C)C)[C@H]23)cc1 | 52.9 | 79.6 | 23 | 5.9 | 48.2 | 34.4 | 18.1 | Dose-dependent effect | Active | Active | 20.5 | 27.2 | Dose-dependent effect
7 | COc1ccc(C(=O)O[C@@H]2C=C(C)CC[C@]3(O)[C@H](C(C)C)CC(=O)[C@]23C)cc1 [SIOL ANISATE] | > 100 | > 100 | > 100 | > 100 | > 100 | > 100 | 23.9 | – | – | – | – | – | –
